Bioassay records (PubChem)
ATG4B inh – blocks human ATG4B protease cleavage of LC3 substrate. Q9Y4P1. ATG4B cleavage of LC3-PLA2, NBD-HPC fluorescence, 1 h. inhibition, % at 8.33 µM. 0.51% of 340,000 active. AID 504462; in the data active = inhibition above about 40%
MPTP inh – blocks calcium-induced mitochondrial swelling | isolated mouse mitochondria, Ca2+ swelling absorbance, 30 min | AID 602449 | inhibition, % at 10 µM | 1.4% of 360,000 active;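 active = inhibition of 50% or more, scaled per plate between neutral and stimulator controls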
MC4R antag cAMP – human MC4R antagonism in cAMP assay | P32245 | MC4R-expressing cells, MTII-stimulated cAMP, LANCE TR-FRET | inhibition, % at 6.5 µM | 0.48% of 360,000 active;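 active = inhibition above its plate's cutoff, the mean of tested wells on that plate plus 3 SD, cut at about 29% in these data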
Target sequence (P32245 whole entry, looked up): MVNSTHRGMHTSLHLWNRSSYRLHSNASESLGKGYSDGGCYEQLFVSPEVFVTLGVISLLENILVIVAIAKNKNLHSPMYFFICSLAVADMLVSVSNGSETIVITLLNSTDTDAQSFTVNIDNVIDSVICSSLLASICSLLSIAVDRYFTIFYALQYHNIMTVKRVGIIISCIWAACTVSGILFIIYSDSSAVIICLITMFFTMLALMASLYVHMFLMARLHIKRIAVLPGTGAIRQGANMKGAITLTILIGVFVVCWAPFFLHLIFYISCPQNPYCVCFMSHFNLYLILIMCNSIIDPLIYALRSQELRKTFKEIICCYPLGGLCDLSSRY
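material = U2OS cells stably expressing human melanocortin 4 receptor (MC4R) | also added = Melanotan II challenge | dosing = single nominal compound dose of 6.5 µM | detection = TR-FRET with Eu-cAMP and labeled anti-cAMP, 671 nm | replication = singlicate | timing = compound 30 min, challenge 1 h, detection 1 h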
MC4R barr agon – activates human MC4R beta-arrestin recruitment; 0.98% of 360,000 active; activation, % at 8.9 µM; U2OS MC4R beta-arrestin complementation, luminescence; percent of melanotan II response, DMSO zero;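 active = activation above a per-plate cutoff, the mean activation of sample wells on that plate plus 3 SD, cut at about 8% in these data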
SMARCA2 act – SMARCA2 function activation, primary screen. MG213 cells, MMTV-luciferase reporter, dexamethasone, overnight. AID 652017. 1% of 370,000 active. activation, % at 9.1 µM; in the data active = activation above about 7.8%
Rh123 counter – Rhodamine 123 counter-screen of mitochondrial pore hits; shares compounds with MPTP inh; isolated mitochondria, membrane potential, Rhodamine 123 fluorescence; inhibition, % at 10 µM; 78% of 5,000 active; in the data active = inhibition above about 22%
MPTP abs DR – MPTP inhibition, dose response swelling confirmation; shares compounds with MPTP inh; isolated mitochondria swelling, absorbance; IC50, µM; 58% of 780 active; AID 651561; in the data active = IC50 below about 20 µM
MPTP counter DR – counter-screen for mitochondrial permeability transition pore inhibitors, dose response; shares compounds with MPTP inh; isolated mitochondria counterscreen, fluorescence read-out; IC50, µM; 49% of 780 active; AID 651564; in the data active = IC50 below about 80 µM
Of the large screens only hits and unclear results are named; the others gave an inactive call (follow-up assays come after a bar, where shown). Most compounds without a hit are left out; they make up all but 4.1% or so of the library.

COCCCN1C(=O)[C@H](CC(=O)N2CCN(C(=O)C3CC3)CC2)[C@]2(C(=O)OC)CCCCC=C12	none (no result: ATG4B inh, MPTP inh, MC4R antag cAMP, MC4R barr agon)
O=S(=O)(c1ccccc1F)n1c(CN2CCOCC2)nc2ccccc21	none (no result: ATG4B inh, MPTP inh, MC4R antag cAMP, MC4R barr agon)
CC(C)[C@@H](CO)N1Cc2nnn(Cc3ccccc3)c2-c2ccccc2S1(=O)=O	none (no result: ATG4B inh, MPTP inh, MC4R antag cAMP, MC4R barr agon)
COc1ccc(C(=O)CSc2[nH]c(=O)cc(C(F)(F)F)c2C#N)cc1	MPTP inh 85 | Rh123 counter 76
Cc1ccc(F)c(NC(=O)/C(C#N)=C(\O)c2ccc(C(C)(C)C)cc2)c1	MPTP inh 83 | Rh123 counter 71
COc1cc(CNn2nnnc2N)cc(Br)c1OCc1c(Cl)cccc1Cl	MPTP inh 52 | Rh123 counter 30
O=C(CSC1=NS(=O)(=O)c2cc(Cl)ccc2N1)c1ccc(Cl)cc1	MPTP inh 98 | Rh123 counter 88
ON=Cc1ccnc2ccccc12	none (no result: ATG4B inh)
Cc1onc(-c2ccccc2)c1C(=O)NNC(=S)NC(=O)/C=C/c1ccccc1	MPTP inh 93 | Rh123 counter inactive
O=C(Nc1ccc(Cl)c(C(F)(F)F)c1)c1ccco1	MPTP inh 81 | Rh123 counter 74
COCC(=O)Nc1sc2c(c1C(=O)OC)CCCC2	none
C=CCc1c(C)nc(-c2ccccc2)nc1Nc1ccccc1O	MPTP inh 60 | Rh123 counter 63
Cc1cc(O)c2c(c1O)C(=O)[C@]13C(=C2O)C(=O)[C@@H]2[C@@H](O)[C@H]1[C@@H]1[C@H](O)[C@H]3C(=O)C3=C(O)c4c(O)cc(C)c(O)c4C(=O)[C@]312	MPTP inh 104 (no result: SMARCA2 act) | Rh123 counter inactive
COCCCN1C(=O)[C@H](CC(=O)NCC2CCCCC2)[C@]2(C(=O)OC)CCCCC=C12	none (no result: ATG4B inh, MPTP inh, MC4R antag cAMP, MC4R barr agon)
Cc1ccc(OC(=O)N(C)C[C@H]2OCc3cn(nn3)CCCC(=O)N([C@@H](C)CO)C[C@@H]2C)cc1	none (no result: ATG4B inh, MPTP inh, MC4R antag cAMP, MC4R barr agon)
CC1CCCC(C)N1CCCNC(=O)c1ccc2nc(N3CCOCC3)sc2c1 (centres undefined)	none
Cc1ccc(C2(c3ccc(C)cc3)CC2C(=O)Nc2ccc([N+](=O)[O-])cc2O)cc1 (centres undefined)	MPTP inh 82 | Rh123 counter 47
Cc1nn(Cc2ccc(Cl)c(Cl)c2)c(C)c1NC(=O)c1sc2ccccc2c1Cl	none
COC(=O)C1=C(C)N(Cc2ccccc2)C(=NCc2cccc(C(F)(F)F)c2)N[C@H]1c1cccc(F)c1	MPTP inh 80, MC4R barr agon 13 | Rh123 counter inactive
Oc1c(Cl)cc(Cl)cc1CNc1nc2ccccc2[nH]1	MPTP inh 72 | Rh123 counter 77
O=[N+]([O-])c1ccccc1/C=C/C1Nc2cccc3cccc(c23)N1	none (no result: ATG4B inh, MPTP inh, MC4R antag cAMP, MC4R barr agon)
C[C@@H]1CC(=O)NN=C1c1ccc(NN=C(C#N)C#N)cc1	none (no result: ATG4B inh, MPTP inh, MC4R antag cAMP, MC4R barr agon)
CCOC(=O)C1(CCOc2ccccc2)CCN(Cc2ccc(C)o2)CC1	none
COc1ccc(OC)c(C2=Nn3c(nnc3C3CCCCC3)SC2)c1	none
COc1cc(C(=O)Nc2ccc(Cl)c(C(F)(F)F)c2)cc(OC)c1OC	MPTP inh 81 | Rh123 counter 77
CCN(CC)S(=O)(=O)c1ccc(NC(=O)CSc2nnc(-c3ccc(F)cc3)o2)cc1	none
Cc1nn(-c2cc(C(F)(F)F)ccc2Cl)c2nc(C(Cl)(Cl)Cl)[nH]c(=O)c12	MPTP inh 78 | Rh123 counter 82
Cc1ccc(C)c(NS(=O)(=O)c2ccc(-n3cccn3)cc2)c1	none (no result: ATG4B inh)
CCCCCCCCN1C(=O)[C@@H](CC(=O)NCc2ccc(OC)c(OC)c2)C[C@@]2(C(=O)OC)C1=C[C@H](C(C)C)O[C@@H]2C1CC1	none (no result: ATG4B inh, MPTP inh, MC4R antag cAMP, MC4R barr agon)
O=C(Nc1cc(Cl)ccc1O)c1snnc1-c1ccccc1	MPTP inh 94 | Rh123 counter 91
COC(=O)c1cc2c(c3c4cc(F)ccc4n(S(=O)(=O)c4ccc(C)cc4)c13)C(=O)N(Cc1ccccc1)C2	none (no result: ATG4B inh, MPTP inh, MC4R antag cAMP, MC4R barr agon)
CC(C)(C#CCN1CCCCC1)OCCOC(c1ccccc1)c1ccccc1	MPTP inh 77 | Rh123 counter inactive | MPTP abs DR 20 | MPTP counter DR 20
CCOC(=O)N1CCN(C(=O)C[C@H]2C(=O)N(CCCOC)C3=CCCC[C@@]32C(=O)OCC)CC1	none (no result: ATG4B inh, MPTP inh, MC4R antag cAMP, MC4R barr agon)
NC(=NCCc1ccccc1)NC(=O)c1cc(Cl)ccc1O	MPTP inh 56 | Rh123 counter 74
Cc1cccc(C)c1OCC(=O)Nc1ncn[nH]1	none
COC(=O)[C@]12C[C@H](CC(=O)N3CCSCC3)C(=O)N(CCC3=CCCCC3)C1=C[C@H](C(C)(C)C)O[C@@H]2C	none (no result: ATG4B inh, MPTP inh, MC4R antag cAMP, MC4R barr agon)
COc1ccc(NC(=O)Nc2nc3ccccc3s2)cc1	MPTP inh 64 | Rh123 counter 81
O=C(Nc1ccncc1)Nc1ccc(Cl)cc1Cl	MPTP inh 51 | Rh123 counter 104
Cc1cccc(C(=O)NC(=S)NNC(=O)c2ccccc2Cl)c1	MPTP inh 85 | Rh123 counter inactive
O=C(Nc1c(-c2ccc(F)cc2)nc2ncccn12)C1CC1	none (no result: ATG4B inh, MPTP inh, MC4R antag cAMP, MC4R barr agon)
Cc1ccccc1C(=O)NNC(=S)NC(=O)c1ccc(Cl)cc1Cl	MPTP inh 76 | Rh123 counter inactive
Cc1ccc(NC(=O)Cc2ccc(F)cc2)c(S(=O)(=O)N2CCOCC2)c1	none (no result: ATG4B inh, MPTP inh, MC4R antag cAMP, MC4R barr agon)
CN(C)CCCNS(=O)(=O)c1ccc(N2CCN(Cc3ccc4c(c3)OCO4)CC2)c([N+](=O)[O-])c1	MPTP inh 87 | Rh123 counter 93
COc1ccccc1OCCSc1nc2ccc([N+](=O)[O-])cc2s1	MPTP inh 76 | Rh123 counter 87
O=C(c1cc(COc2ccc(F)cc2Cl)on1)N1CCC(OCc2cccnc2)CC1	MPTP inh 68 | Rh123 counter 23
C=CCN1[C@H](CC(C)C)COc2cc(N3CCSCC3)ccc2S1(=O)=O	none (no result: ATG4B inh, MPTP inh, MC4R antag cAMP, MC4R barr agon)
O=C(c1cccc(F)c1)N1CCCC(c2nc(-c3cccs3)no2)C1 (centres undefined)	none (no result: ATG4B inh, MPTP inh, MC4R antag cAMP, MC4R barr agon)
C/C(=N\NC(=O)c1ccc(-c2ccccc2)cc1)C1C(=O)c2ccccc2C1=O	MPTP inh 76 | Rh123 counter 43
Cc1ccc(C)n1NC(=O)c1ccccc1O	MPTP inh 78 | Rh123 counter 58
O=C(Nc1cc(Br)ccc1O)c1cc(-c2ccc3c(c2)OCO3)on1	none
CCC(O)C1CCN(C(=O)c2cc(COc3ccc4ncccc4c3)on2)CC1 (centres undefined)	MPTP inh 92 | Rh123 counter 102
